ChEMBL document CHEMBL3352420, “Discovery of 2-pyridylureas as glucokinase activators” (J Med Chem, 2014)
Converted amounts (≈) assume the structure as drawn.

Key:
Hexokinase-4 [1] = target: T1, Hexokinase-4 (Homo sapiens, UniProt P35557); experiment: Activation of purified human glucokinase isoform 3 (13 to 466 aa) using 5 mM glucose by spectrophotometry in presence of NAD+ and glucose 6-phosphate dehydrogenase in presence of 4% HSA; conditions: read-out: EC50
T1 sequence (P35557 whole entry): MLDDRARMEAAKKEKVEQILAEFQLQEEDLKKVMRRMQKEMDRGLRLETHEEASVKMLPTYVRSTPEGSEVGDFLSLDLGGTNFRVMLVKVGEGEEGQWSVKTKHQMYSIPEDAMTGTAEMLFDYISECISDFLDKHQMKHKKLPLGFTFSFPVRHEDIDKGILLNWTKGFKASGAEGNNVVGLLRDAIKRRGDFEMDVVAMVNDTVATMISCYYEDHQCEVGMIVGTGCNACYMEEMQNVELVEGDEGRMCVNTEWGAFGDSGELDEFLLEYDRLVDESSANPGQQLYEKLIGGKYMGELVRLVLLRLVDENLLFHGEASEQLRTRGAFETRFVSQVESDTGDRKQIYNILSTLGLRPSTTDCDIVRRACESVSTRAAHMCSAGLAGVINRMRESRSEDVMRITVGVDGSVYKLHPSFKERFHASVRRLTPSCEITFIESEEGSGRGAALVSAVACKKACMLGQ

Hexokinase-4 [2] = target: T1, Hexokinase-4; experiment: Activation of purified human glucokinase isoform 3 (13 to 466 aa) using 5 mM glucose by spectrophotometry in presence of NAD+ and glucose 6-phosphate dehydrogenase
[3] = Extraction ratio in human liver microsomes at 1 uM up to 20 mins by LC-MS/MS analysis; format: ADME; conditions: read-out: ERH
[4] = Extraction ratio in mouse liver microsomes at 1 uM up to 20 mins by LC-MS/MS analysis; format: ADME; conditions: read-out: ERH
[5] = Clearance in fed CD-1 mouse at 1 mg/kg, iv as single dose; format: ADME, organism-based; design: dose 1 mg/kg, route intravenous; conditions: in vivo
Method in brief: (§1)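 Male CD-1 mice, fed, given a single 1 mg/kg iv dose as a solution in 40% PEG400/20% EtOH/40% saline (v/v). Parameters are calculated from arithmetic mean plasma concentrations, n = 3 per time point.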

Mus musculus [6] = experiment: Antidiabetic activity in C57BL/6 mouse assessed as minimum glucose level at 30 mg/kg, po measured at 2 hrs by oral glucose tolerance test relative to control; format: functional
Method in brief: (§2)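 Dose–response oral glucose tolerance test in C57BL/6 mice at 3, 10 and 30 mg/kg po. Glucose AUC reduction is reported with p < 0.05 significance. Glucose min is the lowest glucose at the 2 h time point for any animal, n = 8.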

[7] = Oral bioavailability in fed CD-1 mouse at 10 mg/kg as single dose; format: ADME, organism-based; conditions: in vivo
Method in brief: (§3)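 Male CD-1 mice, fed, given a single 10 mg/kg oral dose as a suspension in aqueous 1% CMC/0.05% Tween 80 (w/v). Parameters are calculated from arithmetic mean plasma concentrations, n = 3 per time point.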

[8] = Plasma concentration in C57BL/6 mouse at 30 mg/kg, po measured at 2.5 hrs; format: ADME, organism-based; design: dose 30 mg/kg, route oral
Method in brief: (§4)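 C57BL/6 mice in the OGTT study, dosed orally at 3, 10 or 30 mg/kg. Plasma concentrations are means at 2.5 h postdose, n = 8 per dose group.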

[9] = Extraction ratio in fed CD-1 mouse at 1 mg/kg, iv as single dose; format: ADME, organism-based; design: dose 1 mg/kg, route intravenous; conditions: in vivo, read-out: ERH
Method in brief: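 Male CD-1 mice, fed, given a single 1 mg/kg iv dose in 40% PEG400/20% EtOH/40% saline (v/v). Extraction ratio is calculated from clearance using a mouse hepatic blood flow of 90 mL min−1 kg−1. Plasma concentrations are arithmetic means, n = 3 per time point.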

[10] = AUClast in fed CD-1 mouse at 1 mg/kg, iv as single dose; format: ADME, organism-based; design: time 0 - last, dose 1 mg/kg, route intravenous; conditions: plasma; method in brief: as §1
[11] = AUC (infinity) in fed CD-1 mouse at 10 mg/kg, po as single dose; format: ADME, organism-based; design: time infinity, dose 10 mg/kg, route oral; conditions: plasma; method in brief: as §3
Mus musculus [12] = experiment: Antidiabetic activity in C57BL/6 mouse assessed as reduction in glucose AUC level at 3 mg/kg, po by oral glucose tolerance test relative to control; format: functional; design: scale not given: the % may be the effect or the level left; method in brief: as §2
Mus musculus [13] = experiment: Antidiabetic activity in ob/ob mouse assessed as reduction in glucose excursion at 30 mg/kg, po bid for 14 days by oral glucose tolerance test; format: functional; design: scale not given: the % may be the effect or the level left
Method in brief: (§5)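 ob/ob mice dosed orally b.i.d. at 3, 30 and 100 mg/kg for 14 days. On day 14 an OGTT is run, with fasting blood glucose read at −0.5 h and glucose excursion as AUC reduction. Significance is taken at p < 0.05.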

[14] = AUClast in fed CD-1 mouse at 10 mg/kg, po as single dose; format: ADME, organism-based; design: time 0 - last, dose 10 mg/kg, route oral; conditions: plasma; method in brief: as §3
[15] = Plasma protein binding in human; format: ADME, cell-free; conditions: read-out: PPB (converted)
Mus musculus [16] = experiment: Antidiabetic activity in ob/ob mouse assessed as reduction in glucose excursion at 100 mg/kg, po bid for 14 days by oral glucose tolerance test; format: functional; design: scale not given: the % may be the effect or the level left; method in brief: as §5
[17] = Half life in fed CD-1 mouse at 1 mg/kg, iv as single dose; format: ADME, organism-based; design: dose 1 mg/kg, route intravenous; conditions: in vivo; method in brief: as §1
[18] = Cmax in fed CD-1 mouse at 10 mg/kg, po as single dose; format: ADME, organism-based; design: dose 10 mg/kg, route oral; conditions: in vivo; method in brief: as §3
[19] = Fraction unbound in human plasma; format: ADME, cell-free
[20] = Solubility of the compound at pH 6.5; format: physicochemical; conditions: buffer
[21] = Plasma protein binding in mouse; format: ADME; conditions: read-out: PPB (converted)
[22] = Volume of distribution at steady state in fed CD-1 mouse at 1 mg/kg, iv as single dose; format: ADME, organism-based; design: dose 1 mg/kg, route intravenous; conditions: in vivo, read-out: Vdss; method in brief: as §1
Mus musculus [23] = experiment: Antidiabetic activity in ob/ob mouse assessed as reduction in glucose excursion at 3 mg/kg, po bid for 14 days by oral glucose tolerance test; format: functional; design: scale not given: the % may be the effect or the level left; method in brief: as §5
[24] = Plasma concentration in C57BL/6 mouse at 10 mg/kg, po measured at 2.5 hrs; format: ADME, organism-based; design: dose 10 mg/kg, route oral; method in brief: as §4
[25] = AUC (infinity) in fed CD-1 mouse at 1 mg/kg, iv as single dose; format: ADME, organism-based; design: time infinity, dose 1 mg/kg, route intravenous; conditions: plasma; method in brief: as §1
[26] = Tmax in fed CD-1 mouse at 10 mg/kg, po as single dose; format: ADME, organism-based; design: dose 10 mg/kg, route oral; conditions: in vivo; method in brief: as §3
Mus musculus [27] = experiment: Antidiabetic activity in C57BL/6 mouse assessed as reduction in glucose AUC level at 30 mg/kg, po by oral glucose tolerance test relative to control; format: functional; design: scale not given: the % may be the effect or the level left; method in brief: as §2
[28] = Plasma concentration in C57BL/6 mouse at 3 mg/kg, po measured at 2.5 hrs; format: ADME, organism-based; design: dose 3 mg/kg, route oral; method in brief: as §4
[29] = Solubility of the compound at pH 7.4; format: physicochemical; conditions: buffer
Mus musculus [30] = experiment: Antidiabetic activity in ob/ob mouse assessed as reduction in fasting blood glucose at 3 mg/kg, po bid for 14 days by oral glucose tolerance test (reference value: 187.9 mg/dL); format: functional; conditions: dose 100 mg/kg, in the assay text read “at 100 mg/kg” for “at 3 mg/kg”; method in brief: as §5
Mus musculus [31] = experiment: Antidiabetic activity in C57BL/6 mouse assessed as reduction in glucose AUC level at 10 mg/kg, po by oral glucose tolerance test relative to control; format: functional; design: scale not given: the % may be the effect or the level left; method in brief: as §2
[32] = Permeability across pig LLC-PK cells; format: ADME, cell-based, Sus scrofa
[33] = Solubility of the compound at pH 1.2; format: physicochemical; conditions: buffer

CCc1ncccc1Oc1cc(Sc2ccccn2)cnc1NC(=O)NCc1ccc(O)cc1
EC50 (Hexokinase-4 [1]): 1530 nM | EC50 (Hexokinase-4 [2]): 172 nM

CNC(=O)Nc1ncc(Sc2ccccn2)cc1Oc1cccnc1C
hepatic extraction ratio at 20 min, 1 µM [3]: 0.37 | EC50 (Hexokinase-4 [1]): 1850 nM | hepatic extraction ratio at 20 min, 1 µM [4]: 0.68 | EC50 (Hexokinase-4 [2]): 262 nM

CCn1nccc1Oc1cc(Sc2ccccn2)cnc1NC(=O)NC
hepatic extraction ratio at 20 min, 1 µM [3]: 0.45 | EC50 (Hexokinase-4 [1]): 472 nM | hepatic extraction ratio at 20 min, 1 µM [4]: 0.83 | EC50 (Hexokinase-4 [2]): 319 nM

CNC(=O)Nc1ncc(Sc2ccccn2)cc1Oc1c(C)n[nH]c1C
EC50 (Hexokinase-4 [1]): 345 nM | EC50 (Hexokinase-4 [2]): 2240 nM

CNC(=O)Nc1ncc(SCc2ccccn2)cc1Oc1cccnc1C
EC50 (Hexokinase-4 [1]): 9300 nM | EC50 (Hexokinase-4 [2]): 3090 nM

CNC(=O)Nc1ncc(SCc2ccccc2)cc1Oc1cccnc1C
hepatic extraction ratio at 20 min, 1 µM [3]: 0.93 | EC50 (Hexokinase-4 [1]): 1170 nM | hepatic extraction ratio at 20 min, 1 µM [4]: 0.93 | EC50 (Hexokinase-4 [2]): 172 nM

CNC(=O)Nc1ncc(SCCCO)cc1Oc1cccnc1C
hepatic extraction ratio at 20 min, 1 µM [3]: 0.15 | EC50 (Hexokinase-4 [1]): 714 nM | hepatic extraction ratio at 20 min, 1 µM [4]: 0.19 | EC50 (Hexokinase-4 [2]): 550 nM

CNC(=O)Nc1ncc(SCCCOC)cc1Oc1cccnc1C
clearance [5]: 21.5 mL/min/kg | Activity (Mus musculus [6]): 73 mg/dL | hepatic extraction ratio at 20 min, 1 µM [3]: 0.32 | bioavailability [7]: 67.8% | concentration at 2.5 h [8]: 633 ng/mL | hepatic extraction ratio [9]: 0.239 | AUC(0-t) [10]: 762 ng·h/mL | AUC(0-inf) [11]: 5240 ng·h/mL | Activity (Mus musculus [12]): 8% | Activity (Mus musculus [13]): 33.3% | AUC(0-t) [14]: 5030 ng·h/mL | fraction unbound [15]: 0.38 | Activity (Mus musculus [16]): 30.8% | half-life [17]: 2.67 h | Cmax [18]: 2320 ng/mL | fraction unbound [19]: 0.4 | solubility [20]: 45 µg/mL (≈ 124 µM) | fraction unbound [21]: 0.26 | Vd [22]: 1.98 L/kg | EC50 (Hexokinase-4 [1]): 311 nM | hepatic extraction ratio at 20 min, 1 µM [4]: 0.34 | EC50 (Hexokinase-4 [2]): 182 nM | Activity (Mus musculus [23]): 18.4% | concentration at 2.5 h [24]: 178 ng/mL | AUC(0-inf) [25]: 773 ng·h/mL | Tmax [26]: 0.5 h | Activity (Mus musculus [27]): 30.8% | concentration at 2.5 h [28]: 46 ng/mL | solubility [29]: 282 µg/mL (≈ 778 µM) | Activity (Mus musculus [30]): 125.9 mg/dL | Activity (Mus musculus [31]): 28.6% | permeability [32]: permeable | solubility [33]: > 1000 µg/mL

CNC(=O)Nc1ncc(SCC2CCOCC2)cc1Oc1cccnc1C
hepatic extraction ratio at 20 min, 1 µM [3]: 0.48 | EC50 (Hexokinase-4 [1]): 436 nM | hepatic extraction ratio at 20 min, 1 µM [4]: 0.43 | EC50 (Hexokinase-4 [2]): 317 nM

CNC(=O)Nc1ncc(SC2CCOCC2)cc1Oc1cccnc1C
hepatic extraction ratio at 20 min, 1 µM [3]: 0.47 | EC50 (Hexokinase-4 [1]): 233 nM | hepatic extraction ratio at 20 min, 1 µM [4]: 0.3 | EC50 (Hexokinase-4 [2]): 336 nM

CNC(=O)Nc1ncc(SC2CCN(C(=O)OC(C)(C)C)CC2)cc1Oc1cccnc1C
hepatic extraction ratio at 20 min, 1 µM [3]: 0.95 | EC50 (Hexokinase-4 [1]): 550 nM | hepatic extraction ratio at 20 min, 1 µM [4]: 0.9 | EC50 (Hexokinase-4 [2]): 132 nM

CNC(=O)Nc1ncc(SC2CCN(C(C)=O)CC2)cc1Oc1cccnc1C
hepatic extraction ratio at 20 min, 1 µM [3]: 0.44 | EC50 (Hexokinase-4 [1]): 196 nM | hepatic extraction ratio at 20 min, 1 µM [4]: 0.33 | EC50 (Hexokinase-4 [2]): 111 nM

CNC(=O)Nc1ncc(SC2CCN(S(C)(=O)=O)CC2)cc1Oc1cccnc1C
hepatic extraction ratio at 20 min, 1 µM [3]: 0.5 | EC50 (Hexokinase-4 [1]): 248 nM | hepatic extraction ratio at 20 min, 1 µM [4]: 0.32 | EC50 (Hexokinase-4 [2]): 195 nM
